Assays:
Rattus norvegicus [1] = species: Rattus norvegicus; experiment: Relative efficacy gives an indication of the percent of viable cells (Rat cerebellar granule cells) at the maximal efficacious concentration of 0.6 uM; type: functional
Rattus norvegicus [2] = species: Rattus norvegicus; experiment: Ability to protect cerebellar granule cells (CGC) from iodoacetate (IAA)-induced toxicity; type: functional, cell-based
Rattus norvegicus [3] = species: Rattus norvegicus; experiment: Compound was tested for 50% Inhibition of lipid peroxidation in rat brain homogenate; type: functional
Rattus norvegicus [4] = species: Rattus norvegicus; experiment: Relative efficacy gives an indication of the percent of viable cells (Rat cerebellar granule cells) at the maximal efficacious concentration of 6 uM; type: functional
Rattus norvegicus [5] = species: Rattus norvegicus; experiment: Relative efficacy gives an indication of the percent of viable cells (Rat cerebellar granule cells) at the maximal efficacious concentration of 26.8 uM; type: functional
Rattus norvegicus [6] = species: Rattus norvegicus; experiment: Relative efficacy gives an indication of the percent of viable cells (Rat cerebellar granule cells) at the maximal efficacious concentration of 46.7 uM; type: functional
Summary of the method: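 Rat cerebellar granule cells exposed to 30 µM iodoacetate for 30 min in physiological salt solution, which was then replaced with maintenance medium containing test compound. Viability was read 24 h later. Relative efficacy is the percent of viable cells at the maximal efficacious concentration.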

Rattus norvegicus [7] = species: Rattus norvegicus; experiment: Relative efficacy gives an indication of the percent of viable cells (Rat cerebellar granule cells) at the maximal efficacious concentration of 0.3 uM; type: functional
Rattus norvegicus [8] = species: Rattus norvegicus; experiment: Relative efficacy gives an indication of the percent of viable cells (Rat cerebellar granule cells) at the maximal efficacious concentration of 33.3 uM; type: functional
Rattus norvegicus [9] = species: Rattus norvegicus; experiment: Relative efficacy gives an indication of the percent of viable cells (Rat cerebellar granule cells) at the maximal efficacious concentration of 77.8 uM; type: functional
Rattus norvegicus [10] = species: Rattus norvegicus; experiment: Relative efficacy gives an indication of the percent of viable cells (Rat cerebellar granule cells) at the maximal efficacious concentration of 5.0 uM; type: functional
Rattus norvegicus [11] = species: Rattus norvegicus; experiment: Relative efficacy gives an indication of the percent of viable cells (Rat cerebellar granule cells) at the maximal efficacious concentration of 0.4 uM; type: functional

Compound	IC50 (Rattus norvegicus [3]) [µM]	EC50 (Rattus norvegicus [2]) [µM]	further results
COc1cc(CCCn2ccc(=O)c(O)c2C)cc(OC)c1O	2	26.8	Relative efficacy (Rattus norvegicus [5]): 0.8
Cc1c(O)c(=O)ccn1C [DEFERIPRONE]	3.9	46.7	Relative efficacy (Rattus norvegicus [6]): 1
Cc1c(O)c(=O)ccn1CCCc1cc(C(C)(C)C)c(O)c(C(C)(C)C)c1	1	0.3	Relative efficacy (Rattus norvegicus [7]): 0.8
COc1cc(CCn2ccc(=O)c(O)c2C)cc(OC)c1O	3.3	33.3	Relative efficacy (Rattus norvegicus [8]): 0.9
Cc1c(C)c2c(c(C)c1O)CCC(C)(C(=O)O)O2 (stereo not given) [TROLOX]	28.7	77.8	Relative efficacy (Rattus norvegicus [9]): 0.9
CCNCc1cc(C(C)(C)C)c(O)c(C(C)(C)C)c1	14.8	5	Relative efficacy (Rattus norvegicus [10]): 0.9
Cc1c(O)c(=O)ccn1CCSc1cc(C(C)(C)C)c(O)c(C(C)(C)C)c1	0.4	0.4	Relative efficacy (Rattus norvegicus [11]): 0.6

Now from value to molecule, other results behind:

IC50 (Rattus norvegicus [3]) [µM]	Compound	EC50 (Rattus norvegicus [2]) [µM]	further results
2.9	Cc1c(O)c(=O)ccn1CCCCc1cc(C(C)(C)C)c(O)c(C(C)(C)C)c1	0.6	Relative efficacy (Rattus norvegicus [1]): 0.7
5.9	Cc1cc(C(C)(C)C)c(O)c(C(C)(C)C)c1 [BUTYLATED HYDROXYTOLUENE]	6	Relative efficacy (Rattus norvegicus [4]): 0.9
0.3	Cc1c(O)c(=O)ccn1CCc1cc(C(C)(C)C)c(O)c(C(C)(C)C)c1	0.3	Relative efficacy (Rattus norvegicus [7]): 0.9

Source: ChEMBL document CHEMBL1133778, “3,5-Disubstituted-4-hydroxyphenyls linked to 3-hydroxy-2-methyl-4(1H)-pyridinone: potent inhibitors of lipid peroxidation and cell toxicity” (J Med Chem, 2000)
